# Laboratory results as given in paper PMC3034256 (Chemistry & biology, 2011).
# Values joined by “and” are separate entries in the source; they are usually repeats but may differ in a detail not shown here. Equal entries are not always repeated.
# Key:
# PTPα = PTPα (Homo sapiens, UniProt P18433); test: PTP-catalyzed pNPP hydrolysis, PTPα; format: biochemical
# Outline: (§1)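 pNPP hydrolysis was run at 25 °C in 50 mM 3,3-dimethylglutarate, pH 7.0, 1 mM EDTA, ionic strength 0.15 M (NaCl). pNPP was fixed at each enzyme's experimentally determined Km, and reactions were started with enzyme. They were quenched with NaOH and corrected with no-enzyme controls. p-Nitrophenol was read at 405 nm. IC50 was fitted from AI/A0 = IC50/(IC50+[I]).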
# SHP1 = SHP1 (Homo sapiens, UniProt P29350); test: PTP-catalyzed pNPP hydrolysis, SHP1; format: biochemical
# Outline: as §1
# SHP2 = biological target: T1, SHP2 (Homo sapiens, UniProt Q06124); test: PTP-catalyzed pNPP hydrolysis, SHP2; format: biochemical
# T1 sequence (Q06124 262-528): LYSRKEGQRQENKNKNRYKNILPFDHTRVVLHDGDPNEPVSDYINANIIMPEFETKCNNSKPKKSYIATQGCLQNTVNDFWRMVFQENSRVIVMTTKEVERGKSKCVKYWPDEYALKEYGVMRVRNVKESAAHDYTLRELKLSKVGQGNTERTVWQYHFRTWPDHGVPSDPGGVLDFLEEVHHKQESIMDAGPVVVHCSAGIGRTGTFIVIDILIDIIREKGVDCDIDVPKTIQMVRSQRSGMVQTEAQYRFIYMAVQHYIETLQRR
# Outline: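 The SHP2 catalytic domain (residues 262–528) hydrolysed pNPP at 25 °C, pH 7.0 (50 mM 3,3-dimethylglutarate, 1 mM EDTA, ionic strength 0.15 M). Single-point screening used 10 µM final test compound. IC50 was measured at pNPP = Km by A405 after NaOH quench, fitted to AI/A0 = IC50/(IC50+[I]). For Ki and mode, initial rates at inhibitor 0–3 Ki and pNPP 0.2–5× apparent Km were fitted to kinetic equations.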
# CD45 = biological target: T2, CD45 (Homo sapiens, UniProt P08575); test: PTP-catalyzed pNPP hydrolysis, CD45; format: biochemical
# T2 sequence (P08575 26-1306): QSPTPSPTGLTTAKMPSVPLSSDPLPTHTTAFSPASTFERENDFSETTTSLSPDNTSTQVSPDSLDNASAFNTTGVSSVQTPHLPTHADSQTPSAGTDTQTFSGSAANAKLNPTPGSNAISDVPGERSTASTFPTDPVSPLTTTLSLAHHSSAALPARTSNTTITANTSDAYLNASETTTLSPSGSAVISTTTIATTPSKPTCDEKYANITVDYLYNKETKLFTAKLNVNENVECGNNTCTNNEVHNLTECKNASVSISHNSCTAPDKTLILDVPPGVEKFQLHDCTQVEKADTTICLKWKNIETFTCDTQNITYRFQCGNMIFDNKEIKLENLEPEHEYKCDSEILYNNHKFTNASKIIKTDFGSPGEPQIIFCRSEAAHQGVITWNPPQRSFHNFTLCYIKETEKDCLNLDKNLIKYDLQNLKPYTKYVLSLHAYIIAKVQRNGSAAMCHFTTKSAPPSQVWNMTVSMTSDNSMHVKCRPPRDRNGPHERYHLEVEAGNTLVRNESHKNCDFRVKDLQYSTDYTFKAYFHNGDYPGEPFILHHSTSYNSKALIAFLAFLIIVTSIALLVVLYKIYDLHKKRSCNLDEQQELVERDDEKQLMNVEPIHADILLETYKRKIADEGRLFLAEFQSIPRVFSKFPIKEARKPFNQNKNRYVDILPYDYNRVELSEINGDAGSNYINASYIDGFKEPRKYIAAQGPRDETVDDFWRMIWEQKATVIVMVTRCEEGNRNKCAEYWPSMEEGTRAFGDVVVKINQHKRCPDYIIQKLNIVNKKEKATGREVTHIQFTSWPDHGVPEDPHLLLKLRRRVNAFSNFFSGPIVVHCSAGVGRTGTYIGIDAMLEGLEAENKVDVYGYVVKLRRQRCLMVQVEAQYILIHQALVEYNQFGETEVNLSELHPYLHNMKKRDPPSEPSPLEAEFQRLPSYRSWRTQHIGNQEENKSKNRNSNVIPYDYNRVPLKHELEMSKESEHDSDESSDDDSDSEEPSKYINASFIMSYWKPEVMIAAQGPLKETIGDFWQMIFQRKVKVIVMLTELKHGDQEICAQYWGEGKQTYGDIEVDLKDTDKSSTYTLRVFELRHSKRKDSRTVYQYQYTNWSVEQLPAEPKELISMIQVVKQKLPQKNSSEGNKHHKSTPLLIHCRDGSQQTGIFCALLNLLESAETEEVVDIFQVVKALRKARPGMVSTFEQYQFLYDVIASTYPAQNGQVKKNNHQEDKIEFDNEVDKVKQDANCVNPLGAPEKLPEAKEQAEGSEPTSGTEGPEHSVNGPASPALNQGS
# Outline: as §1
# PP2A = conditions: biochemical assays; cited from earlier work
# VHR = VHR (Homo sapiens, UniProt P51452); test: PTP-catalyzed pNPP hydrolysis, VHR; format: biochemical
# Outline: as §1
# panel of PTPs = test: Screen against a panel of PTPs at 10 µM; format: biochemical; conditions: 10 µM compound, pNPP, pH 7, 25 °C
# PP1 = conditions: biochemical assays; cited from earlier work
# Jurkat T cells = test: TCR-mediated ERK1/2 activation in Jurkat T cells; format: cell-based; conditions: 2 h pretreatment (2 µM), 10 µg/mL anti-CD3
# human primary T-cell = conditions: ref Shim et al., 2002; cited from earlier work
# Sequence of SHP1 (P29350 whole entry): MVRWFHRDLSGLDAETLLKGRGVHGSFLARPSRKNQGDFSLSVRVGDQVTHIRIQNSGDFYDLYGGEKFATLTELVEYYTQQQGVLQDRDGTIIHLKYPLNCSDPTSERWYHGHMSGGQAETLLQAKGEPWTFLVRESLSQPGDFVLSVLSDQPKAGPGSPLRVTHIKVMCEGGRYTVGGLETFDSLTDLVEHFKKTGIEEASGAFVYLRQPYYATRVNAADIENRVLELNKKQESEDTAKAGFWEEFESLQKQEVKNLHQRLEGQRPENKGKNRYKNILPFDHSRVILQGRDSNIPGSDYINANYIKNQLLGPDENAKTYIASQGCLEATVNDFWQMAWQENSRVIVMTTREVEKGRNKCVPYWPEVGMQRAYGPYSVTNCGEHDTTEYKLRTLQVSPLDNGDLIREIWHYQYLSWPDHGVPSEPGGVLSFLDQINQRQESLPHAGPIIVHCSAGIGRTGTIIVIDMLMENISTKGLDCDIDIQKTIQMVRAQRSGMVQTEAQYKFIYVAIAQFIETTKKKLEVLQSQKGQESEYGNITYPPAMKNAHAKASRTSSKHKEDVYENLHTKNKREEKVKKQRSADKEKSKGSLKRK
# Sequence of PTPα (P18433 20-802): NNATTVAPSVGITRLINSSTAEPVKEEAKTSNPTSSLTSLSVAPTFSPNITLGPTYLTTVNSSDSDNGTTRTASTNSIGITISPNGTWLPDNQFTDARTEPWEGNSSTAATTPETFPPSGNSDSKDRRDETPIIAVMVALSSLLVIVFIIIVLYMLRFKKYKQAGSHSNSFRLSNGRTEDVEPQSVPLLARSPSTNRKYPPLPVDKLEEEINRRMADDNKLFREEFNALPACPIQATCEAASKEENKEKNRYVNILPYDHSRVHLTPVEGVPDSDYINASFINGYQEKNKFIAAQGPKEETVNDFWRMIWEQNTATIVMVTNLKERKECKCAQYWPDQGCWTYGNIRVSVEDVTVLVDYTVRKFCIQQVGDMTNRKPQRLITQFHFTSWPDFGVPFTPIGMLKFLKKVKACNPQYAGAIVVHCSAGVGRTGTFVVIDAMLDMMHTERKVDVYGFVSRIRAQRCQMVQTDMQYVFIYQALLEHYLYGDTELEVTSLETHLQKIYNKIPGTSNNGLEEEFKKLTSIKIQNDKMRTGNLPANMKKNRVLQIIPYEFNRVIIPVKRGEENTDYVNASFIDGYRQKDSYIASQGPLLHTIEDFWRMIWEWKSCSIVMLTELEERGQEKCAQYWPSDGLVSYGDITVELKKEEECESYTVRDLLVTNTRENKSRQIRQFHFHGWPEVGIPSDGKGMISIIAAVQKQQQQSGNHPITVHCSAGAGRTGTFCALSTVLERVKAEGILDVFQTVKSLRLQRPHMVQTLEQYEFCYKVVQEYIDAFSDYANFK
# Sequence of VHR (P51452 whole entry, species assumed): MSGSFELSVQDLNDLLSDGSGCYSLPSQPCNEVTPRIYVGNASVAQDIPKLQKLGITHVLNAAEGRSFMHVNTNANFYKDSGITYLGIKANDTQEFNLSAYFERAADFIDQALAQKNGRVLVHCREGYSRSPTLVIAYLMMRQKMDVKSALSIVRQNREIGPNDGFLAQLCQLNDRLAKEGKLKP
smiles,measurement,setting,value
"C=C/C(=C/C(=O)C[C@H](C)C[C@@H](C)CC[C@H](O)[C@H](C)C(=O)C[C@@H](O)[C@H](C)[C@@H](C)OC(=O)C[C@@H](O)C1=C(C)C(=O)OC1=O)CC [TTN, tautomycetin]",IC50,PTPα,> 50 µM
same,IC50,SHP1,14.6 ± 1.1 µM
same,IC50,SHP2,2.9 ± 0.2 µM
same,Ki,SHP2,1.6 ± 0.1 µM
same,reduction of SHP2 activity,"SHP2; 10 µM compound, pNPP, pH 7, 25 °C",80–90%
same,preference for SHP2 over all PTPs examined,SHP2; from IC50 values,≥ 5 fold
same,mode of SHP2 inhibition,"SHP2; pNPP hydrolysis, 25 °C, pH 7.0",competitive inhibitors
same,IC50,CD45,> 50 µM
same,inhibition of PP2A,PP2A,low nM range
same,IC50,VHR,> 50 µM
same,inhibition of the rest of the PTP panel (other than SHP2),panel of PTPs,< 30%
same,inhibition of PP1,PP1,low nM range
same,effect on TCR-mediated ERK1/2 activation,Jurkat T cells,strongly reduced
same,concentration inhibiting human primary T-cell tyrosine phosphorylation,human primary T-cell,1 µg/mL and 1.65 µM
